ChEMBL document CHEMBL1821687, “Discovery, synthesis, and biological evaluation of novel SMN protein modulators” (J Med Chem, 2011)
Activity calls are given as the source filed them. No cut-off for these calls is given here.

Experiments:
[1] = target: Survival motor neuron protein (Homo sapiens) (UniProt Q16637); test: Activation of SMN expressed in HEK293 cells assessed as rate of induction by SMN2-promotor driven luciferase reporter gene assay relative to basal level; format: cell-based; design: concentration or dose not given beside the values
Survival motor neuron protein (Homo sapiens), sequence (Q16637 whole entry): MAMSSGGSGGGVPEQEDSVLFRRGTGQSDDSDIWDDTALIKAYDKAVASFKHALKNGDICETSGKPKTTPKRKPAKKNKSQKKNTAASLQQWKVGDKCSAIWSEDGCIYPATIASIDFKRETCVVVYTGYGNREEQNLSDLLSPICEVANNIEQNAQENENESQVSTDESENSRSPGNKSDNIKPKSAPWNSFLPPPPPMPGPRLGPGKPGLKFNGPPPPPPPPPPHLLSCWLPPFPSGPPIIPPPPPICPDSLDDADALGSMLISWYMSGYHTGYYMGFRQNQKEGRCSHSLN
Outline: (§1)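 HEK-293 cells stably carrying the SMN2 reporter construct, kept in DMEM with 10% FCS, glutamax, pyruvate, pen/strep and 200 µg/mL hygromycin, and assayed without hygromycin. 2,000 cells/well were plated and adhered overnight at 37 °C, 5% CO2. Compounds were added as a 7-point titration, 50 µM to 25 nM final, in 0.46% DMSO, for 30–36 h. OneGlo luminescence was normalized to 4.5 mM sodium butyrate (100%) and DMSO (0%).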

[2] = target: T1, Luciferin 4-monooxygenase (Luciola lateralis, UniProt Q01158); test: Inhibition of fire fly luciferase; design: species or system Aquatica lateralis; details: read-out: IC50
T1 sequence (Q01158 whole entry): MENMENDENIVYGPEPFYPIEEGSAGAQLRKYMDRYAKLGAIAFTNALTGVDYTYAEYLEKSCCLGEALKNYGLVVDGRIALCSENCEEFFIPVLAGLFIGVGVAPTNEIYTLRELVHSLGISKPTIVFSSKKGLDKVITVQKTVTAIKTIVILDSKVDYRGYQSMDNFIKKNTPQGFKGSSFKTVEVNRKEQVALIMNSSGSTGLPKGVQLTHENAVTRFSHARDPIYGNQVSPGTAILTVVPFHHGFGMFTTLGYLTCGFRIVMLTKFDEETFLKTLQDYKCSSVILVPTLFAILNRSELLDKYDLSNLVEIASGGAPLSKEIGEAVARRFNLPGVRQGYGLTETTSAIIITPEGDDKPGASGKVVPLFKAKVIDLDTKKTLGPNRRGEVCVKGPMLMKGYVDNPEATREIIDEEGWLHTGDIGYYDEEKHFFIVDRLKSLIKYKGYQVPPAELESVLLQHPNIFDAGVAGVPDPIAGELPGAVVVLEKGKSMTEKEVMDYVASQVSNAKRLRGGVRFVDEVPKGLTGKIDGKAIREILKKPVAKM

[3] = target: Survival motor neuron protein (Homo sapiens) (UniProt Q16637); test: Activation of SMN in human fibroblast cells obtained from type 1 SMA patients assessed as protein punctuate bodies per 100 nuclei at 37 to 3000 nM; format: cell-based
Outline: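 Type I SMA patient fibroblasts (3813 line) were treated with 37–3000 nM compound for 3 days. Gems were then counted per 100 nuclei.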

[4] = target: Survival motor neuron protein (Homo sapiens) (UniProt Q16637); test: Activation of SMN expressed in HEK293 cells assessed as concentration required to reach 50% of maximum luciferase signal by SMN2-promotor driven luciferase reporter gene assay; format: cell-based; outline: as §1
Caco-2 [5] = test: Apparent permeability from basolateral side to apical side of human Caco2 cells at 10 uM; format: ADME, cell-based; details: caco-2, 10 µM
Caco-2 [6] = test: Apparent permeability from apical side to basolateral side of human Caco2 cells at 10 uM; format: ADME, cell-based; details: caco-2, 10 µM
Liver = test: Half-life in mouse liver microsome at 1 uM; format: ADME; details: microsomes

## NC(=O)C1CCN(c2ncc(-c3ccc4c(c3)OCCCO4)s2)CC1
[1]
  Activity: 370%
[2]
  IC50: 3.2 µM
[3]
  Activity: inactive
[4]
  Activity: 0.038 µM
Caco-2 [5]
  Papp: 9.9 ×10⁻⁶ cm/s
Caco-2 [6]
  Papp: 13.1 ×10⁻⁶ cm/s
Liver
  t1/2: 30 min
